This is an account of results in paper PMC7032195 (Asian Journal of Pharmaceutical Sciences, 2018).

The test system of one series is MCF-7 cells. The series is described as follows: MTT assay of DTX, RES and their combinations at different mass ratios. The format is cell-based. Particulars: Homo sapiens. The essentials: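 MCF-7 cells seeded at 6000 cells/well 12 h before dosing, then exposed to each test compound alone (0–50.0 or 0–100.0 µg/ml) or as 1:1 combinations (2.5+2.5 to 50+50 µg/ml); DMEM vehicle control. After two days, OD read at 490 nm. Six replicate wells per condition, at least three independent repeats. Combination index calculated for 2:1, 1:1 and 1:2 mass ratios.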

Series [1] is described as follows: Pharmacokinetics after intravenous injection in rats. The format is in vivo, Sprague-Dawley rats. Particulars: i.v., 10 mg/kg. The method in brief: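 Male Sprague-Dawley rats (~200 g), n = 3, received ethanol solutions or co-loaded mPEG-PDLA micelles i.v. at 10 mg/kg. Orbital plexus blood was drawn into heparin tubes at 0.083–12 h. Plasma was separated at 5000 rpm for 10 min and stored at −20 °C. Carbamazepine was the internal standard, with methyl tert-butyl ether extraction. UV detection was at 228 or 306 nm. Parameters are mean ± SD.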

Setting [2] is: MCF7, read-out: IC50 in MCF-7 cells.

Like-named read-outs stand apart in the source and are kept apart here.

For the compound `CC(=O)O[C@@]12CO[C@@H]1C[C@H](O)[C@@]1(C)C(=O)[C@H](O)C3=C(C)[C@@H](OC(=O)[C@H](O)[C@@H](NC(=O)OC(C)(C)C)c4ccccc4)C[C@@](O)([C@@H](OC(=O)c4ccccc4)[C@H]21)C3(C)C` [DTX, docetaxel], the IC50 amounted to 10.4 ± 0.43 µg/mL with MCF-7 cells (MCF7, read-out: IC50 (µg/ml) DTX) and 10.4 µg/mL in the series with MCF-7 cells (setting [2]). Moreover, the “V” value in series [1] (analyte DTX) is 3.79 ± 0.83 L/kg.
On to `Oc1ccc(/C=C/c2cc(O)cc(O)c2)cc1` [RES, resveratrol], for which the IC50 with MCF-7 cells (MCF7, read-out: IC50 (µg/ml) RES) turned out to be 23 ± 0.54 µg/mL; in the series with MCF-7 cells (setting [2]) it was 23 µg/mL. Besides, the “V” value in series [1] (analyte RES) came to 3.45 ± 2.93 L/kg.
